Data published in publication PMC2217204 (The Journal of General Physiology, 2000).
“And” between values parts separate entries of the source, which are not always exact repeats. Equal entries are not always repeated. Where two headings read alike, the source gives them in different places. Values belong to the compound of their own block, whether it stands above or below them.

What was measured:
K1 channel = experiment: ATP-activated background K1 channel, atrial inside-out patches; format: cell-based, rat
KACh channel [1] = molecular target: T1, KACh channel (Rattus norvegicus, UniProt P48548+P63251); format: cell-based
T1 sequence (P63251 1-501): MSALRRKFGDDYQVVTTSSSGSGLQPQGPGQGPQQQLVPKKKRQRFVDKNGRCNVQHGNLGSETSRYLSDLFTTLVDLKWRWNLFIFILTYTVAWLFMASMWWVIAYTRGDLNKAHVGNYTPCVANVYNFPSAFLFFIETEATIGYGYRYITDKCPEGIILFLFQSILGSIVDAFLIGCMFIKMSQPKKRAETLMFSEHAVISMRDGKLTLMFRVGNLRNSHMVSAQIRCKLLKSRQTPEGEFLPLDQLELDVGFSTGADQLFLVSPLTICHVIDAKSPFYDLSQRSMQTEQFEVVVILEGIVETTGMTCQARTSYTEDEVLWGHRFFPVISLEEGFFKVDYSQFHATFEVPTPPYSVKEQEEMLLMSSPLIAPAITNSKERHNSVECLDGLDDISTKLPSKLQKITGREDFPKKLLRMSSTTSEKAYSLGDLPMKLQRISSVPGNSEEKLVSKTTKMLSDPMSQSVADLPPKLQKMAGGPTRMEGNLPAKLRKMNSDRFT
T1 sequence (P48548 1-419): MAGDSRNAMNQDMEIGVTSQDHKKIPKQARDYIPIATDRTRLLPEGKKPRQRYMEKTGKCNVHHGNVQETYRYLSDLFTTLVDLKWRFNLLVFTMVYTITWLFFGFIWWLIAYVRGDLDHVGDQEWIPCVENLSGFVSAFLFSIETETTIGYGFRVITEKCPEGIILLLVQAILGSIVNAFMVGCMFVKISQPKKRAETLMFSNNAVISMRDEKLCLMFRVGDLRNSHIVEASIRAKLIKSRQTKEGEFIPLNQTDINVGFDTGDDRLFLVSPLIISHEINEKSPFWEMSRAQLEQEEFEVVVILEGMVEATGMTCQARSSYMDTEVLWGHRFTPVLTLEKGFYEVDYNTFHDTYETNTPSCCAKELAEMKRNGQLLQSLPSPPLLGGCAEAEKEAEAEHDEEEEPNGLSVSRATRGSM
How it was run: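 Inside-out patches from cultured newborn-rat atrial cells, 10 μM ACh in pipette, −60 mV, 24–26°C. Channels were activated by 100 μM GTP in the bath, then 4 mM ATP was added, with free Mg2+ held at 0.5 mM. nPo from 1–2 min of recording. Open and closed times came from maximum-likelihood fits of idealized records to schemes with 2–3 closed and two open states, using patches with ≤4 open levels.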

KACh channel [2] = molecular target: T1, KACh channel; format: cell-based; conditions: 4 mM ATP with 100 μM GTP in pipette, 10 μM ACh, outside-out
How it was run: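 Cultured atrial myocytes from 1-day-old rats; outside-out patches at −60 mV, 24–26°C. Pipette held […] 100 μM GTP, GTP plus 4 mM ATP, or these plus atrial cytosolic fraction (5 mg protein/ml). Symmetrical 140 mM KCl, 0.5 mM MgCl2, 5 mM EGTA, 10 mM HEPES, pH 7.2. nPo from 1–2 min of recording.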

KACh channel [3] = molecular target: T1, KACh channel; format: cell-based; conditions: for inhibition of ATP-dependent gating, extracellular application: 5 μM in the pipette solution (extracellular), after 5 min, n = 4 each; for Hill coefficient of inhibition: ATP-modified KACh channels, inside-out; for reversal of inhibition of ATP-dependent gating: fatty acid–free albumin 50 μg/ml
GIRK1/4 = experiment: ATP-dependent gating of GIRK1/4 expressed in Xenopus oocytes, βγ-activated; format: cell-based; conditions: βγ 50 nM
How it was run: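 Xenopus oocytes injected with GIRK1 and GIRK4 cRNA (~0.5 ng/nl) and kept ~2 d at 19°C in Barth's solution. Vitelline membrane was removed before patching. Inside-out patches in 140 mM KCl, pH 7.2. Channel activity and open-time kinetics were assessed with ATP and fatty acid on the cytoplasmic side.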

KATP channel = KATP channel (Rattus norvegicus, UniProt P70673); experiment: KATP channel, inside-out patches from adult rat ventricular cells; format: cell-based
Sequence of KATP channel (P70673 whole entry): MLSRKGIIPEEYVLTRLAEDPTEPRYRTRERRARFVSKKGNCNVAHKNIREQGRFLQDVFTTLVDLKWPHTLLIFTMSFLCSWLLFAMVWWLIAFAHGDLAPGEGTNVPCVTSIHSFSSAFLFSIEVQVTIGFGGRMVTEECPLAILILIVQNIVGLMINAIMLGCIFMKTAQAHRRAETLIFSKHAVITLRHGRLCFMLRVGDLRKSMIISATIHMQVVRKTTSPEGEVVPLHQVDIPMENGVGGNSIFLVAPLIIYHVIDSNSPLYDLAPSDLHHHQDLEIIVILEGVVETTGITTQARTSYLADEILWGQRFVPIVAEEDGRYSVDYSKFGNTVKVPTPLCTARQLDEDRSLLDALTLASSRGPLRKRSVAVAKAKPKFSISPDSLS
Sequence of KATP channel (Q63563 whole entry partner): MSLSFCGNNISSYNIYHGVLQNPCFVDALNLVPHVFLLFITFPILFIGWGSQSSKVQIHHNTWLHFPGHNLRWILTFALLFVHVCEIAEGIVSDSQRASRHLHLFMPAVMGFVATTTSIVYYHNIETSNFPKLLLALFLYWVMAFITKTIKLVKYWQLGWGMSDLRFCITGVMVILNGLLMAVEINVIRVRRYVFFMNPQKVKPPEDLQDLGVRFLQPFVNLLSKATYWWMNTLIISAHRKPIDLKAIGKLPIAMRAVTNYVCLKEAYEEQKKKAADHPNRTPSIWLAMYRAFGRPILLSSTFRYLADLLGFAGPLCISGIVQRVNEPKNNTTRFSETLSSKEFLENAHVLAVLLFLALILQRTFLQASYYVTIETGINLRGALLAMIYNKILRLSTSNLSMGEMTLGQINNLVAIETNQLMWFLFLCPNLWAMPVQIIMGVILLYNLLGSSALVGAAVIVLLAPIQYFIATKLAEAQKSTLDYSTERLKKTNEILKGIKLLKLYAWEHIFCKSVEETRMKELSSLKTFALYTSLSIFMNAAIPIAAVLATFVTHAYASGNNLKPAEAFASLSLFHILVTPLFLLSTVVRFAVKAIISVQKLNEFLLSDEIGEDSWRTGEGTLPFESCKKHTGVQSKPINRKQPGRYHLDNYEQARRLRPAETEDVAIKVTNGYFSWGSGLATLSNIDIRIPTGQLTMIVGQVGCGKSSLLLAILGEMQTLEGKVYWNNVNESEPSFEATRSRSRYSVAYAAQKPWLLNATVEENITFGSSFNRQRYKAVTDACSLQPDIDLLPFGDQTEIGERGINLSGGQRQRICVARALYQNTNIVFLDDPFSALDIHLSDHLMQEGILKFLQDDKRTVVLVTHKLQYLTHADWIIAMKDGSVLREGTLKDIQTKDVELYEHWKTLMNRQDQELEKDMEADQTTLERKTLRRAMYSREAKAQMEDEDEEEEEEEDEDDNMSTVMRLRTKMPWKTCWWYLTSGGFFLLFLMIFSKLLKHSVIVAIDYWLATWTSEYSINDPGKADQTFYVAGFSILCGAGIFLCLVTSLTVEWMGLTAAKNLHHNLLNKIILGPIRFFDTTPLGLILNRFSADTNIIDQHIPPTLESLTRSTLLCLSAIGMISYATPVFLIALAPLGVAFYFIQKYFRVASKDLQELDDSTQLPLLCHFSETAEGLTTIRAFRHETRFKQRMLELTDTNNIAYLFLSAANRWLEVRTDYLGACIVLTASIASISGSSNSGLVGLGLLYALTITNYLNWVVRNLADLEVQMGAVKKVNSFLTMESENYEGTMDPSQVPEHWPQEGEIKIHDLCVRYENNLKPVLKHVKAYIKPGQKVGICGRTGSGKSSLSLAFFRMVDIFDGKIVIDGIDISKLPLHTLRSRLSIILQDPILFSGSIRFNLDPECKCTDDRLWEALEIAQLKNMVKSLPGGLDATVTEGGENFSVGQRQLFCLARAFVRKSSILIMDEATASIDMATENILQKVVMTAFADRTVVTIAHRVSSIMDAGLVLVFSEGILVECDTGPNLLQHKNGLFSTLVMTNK
How it was run: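 KATP channels that appeared on forming inside-out patches were tested with 5 μM arachidonic acid on the cytoplasmic side. In some patches channels were first allowed to run down, then briefly exposed to 3 mM ATP to reactivate them before fatty acid was applied. Recordings were at 24–26°C; 2 μM was also tested (n = 3).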

KACh channel [4] = molecular target: T1, KACh channel; experiment: βγ-activated KACh channels, atrial inside-out patches; format: cell-based
How it was run: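 Atrial inside-out patches at −60 mV in 140 mM KCl, pH 7.2, 24–26°C. Channels were activated by purified bovine βγ subunit applied to the cytoplasmic face. Linoleic or arachidonic acid (2 μM, sonicated into bath solution) was applied first, then 4 mM ATP was added. nPo was compared before and after ATP.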

KACh channel [5] = molecular target: T1, KACh channel; conditions: cited from earlier work; for effect on KACh channel activity: physiological concentrations, ref Hong et al. 1996
KACh channel [6] = molecular target: T1, KACh channel; format: cell-based; conditions: for effect on PIP2-dependent gating of KACh channel: 2 μM fatty acid applied with 30 μM PIP2; for τo1: 100 μM phospholipid, inside-out, n = 3
[7] = molecular target: T2, KACh channels in hippocampal pyramidal neurons (Rattus norvegicus, UniProt P48550+P63251); experiment: ATP-dependent gating of KACh channel in hippocampal neurons, 5-HT as agonist; format: cell-based; conditions: 2 μM with 100 μM GTP and 4 mM ATP, 10 μM 5-HT in pipette
T2 sequence (P63251 1-501): T1 sequence (P63251 1-501)
T2 sequence (P48550 1-425): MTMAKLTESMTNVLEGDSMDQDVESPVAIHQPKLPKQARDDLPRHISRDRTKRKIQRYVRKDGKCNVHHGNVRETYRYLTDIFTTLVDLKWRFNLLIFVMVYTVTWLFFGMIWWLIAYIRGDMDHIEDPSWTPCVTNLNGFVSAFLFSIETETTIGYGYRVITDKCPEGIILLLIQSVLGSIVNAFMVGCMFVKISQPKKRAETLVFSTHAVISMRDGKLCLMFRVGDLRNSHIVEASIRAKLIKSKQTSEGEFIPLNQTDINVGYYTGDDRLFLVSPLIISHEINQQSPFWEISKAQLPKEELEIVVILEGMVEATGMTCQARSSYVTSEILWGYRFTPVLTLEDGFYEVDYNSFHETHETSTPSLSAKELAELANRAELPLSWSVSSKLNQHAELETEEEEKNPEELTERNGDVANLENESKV
How it was run: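 Pyramidal neurons from the CA3 region of adult rat hippocampus. Slices ~500 μm thick were digested in 0.33 mg/ml trypsin at 30°C, then in DNase I, triturated, and settled onto coverslips. Inside-out patches were activated by 100 μM GTP, then 4 mM ATP was added. Open states were assessed from duration histograms and kinetic-scheme fits with one or two open states.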

[8] = K 1/2 (effect on ATP-dependent gating of KACh channel), atrial inside-out patches, 100 μM GTP and 4 mM ATP, lipid 0.1, 1, 3, 10 and 30 μM, n = 3 each
[9] = atrial inside-out patches, 100 μM GTP and 4 mM ATP, lipid 0.1, 1, 3, 10 and 30 μM, n = 3 each

Compound: Nc1ncnc2c1ncn2[C@@H]1O[C@H](COP(=O)(O)OP(=O)(O)OP(=O)(O)O)[C@@H](O)[C@H]1O [ATP]
activation of K1 channel (K1 channel; 4 mM ATP in bath, inside-out atrial patch): quickly activated
increase in nPo (KACh channel [1]; 4 mM ATP added to GTP, inside-out patches): approximately fivefold increase
mean closed time of long closings (C1) (KACh channel [1]; 4 mM ATP, inside-out patches): 62 ms
Hill coefficient of [ATP]–nPo relationship (KACh channel [1]; n = 3): 1.9 ± 0.2
channel activity (nPo) with ATP versus without (KACh channel [2]): approximately fivefold higher

Compound: CCCCC/C=C\C/C=C\C/C=C\C/C=C\CCCC(=O)O [Arachidonic acid [20:4 (n-6)], Arachidonic acid]
KACh open time constant after fatty acid (KACh channel [3]; 2 μM AA with GTP and 4 mM ATP, atrial patch also containing K1 channel): 1.0 ± 0.1 ms
inhibition of ATP-dependent gating, extracellular application (KACh channel [3]): did not inhibit
Hill coefficient of inhibition (KACh channel [3]): ~2
IC50 (KACh channel [3]; [8]): 1700 ± 200 nM
voltage dependence of the effect (KACh channel [3]; channel activity at different membrane potentials (Fig. 10 B)): voltage-insensitive
effect on ATP-induced changes in GIRK1/4 channel kinetics (GIRK1/4): blocked
effect on K1 channel (K1 channel; 2 or 5 μM AA, ATP-activated, n = 3 each, listed as AA): no effect
KATP channel inhibition in the presence of PIP2 (KATP channel; 5 μM AA with PIP2 present, listed as AA): ineffective
inhibition of KATP channels reactivated by ATP after rundown (KATP channel; brief exposure to 3 mM ATP, n = 4, listed as AA): quick inhibition
inhibition at 2 µM (KATP channel; read-out: inhibition of KATP channel activity): 62 ± 12%
IC50 (KACh channel [4]): 1500 nM

Compound: [Ca+2] [Ca^2+]
effect on open time constant of the KACh channel (KACh channel [5]; at concentrations above 30 μM, ref Kim 1991): decreased
effect on KACh channel activity (KACh channel [5]): no significant effect

Compound: CCCCC/C=C\C/C=C\CCCCCCCC(=O)O [Linoleic acid [18:2 (n-6)], Linoleic acid]
inhibition of ATP-dependent gating, extracellular application (KACh channel [3]): did not inhibit
Hill coefficient of inhibition (KACh channel [3]): ~2
IC50 (KACh channel [3]; [8]): 1200 ± 200 nM
IC50 (KACh channel [3]; K 1/2 for inhibition, pipette solution 70 mM K+, n = 3): 1600 ± 400 nM
IC50 (KACh channel [3]; K 1/2 for inhibition, pipette solution 140 mM K+, n = 3): 1500 ± 300 nM
IC50 (KACh channel [3]; K 1/2 for inhibition, pipette solution 210 mM K+, n = 3): 1700 ± 400 nM
influence on K1 channel kinetics (K1 channel; linoleic acid 2 μM (n = 3), cytosolic fraction 5 mg protein/ml (n = 2), lipid fraction (n = 2)): failed to significantly influence
inhibition of KATP channel activity (KATP channel; 5 μM, during channel rundown): near maximal inhibition
increase in channel activity on further addition of 4 mM ATP (KACh channel [4]; βγ-activated channels exposed to 2 μM fatty acid first, n = 5): 1.3 ± 0.1 fold
effect on PIP2-dependent gating of KACh channel (KACh channel [6]): inhibited
open time constant (one open state) [7]: 1.0 ± 0.1 ms

Compound: Nc1nc2c(ncn2[C@@H]2O[C@@H]3COP(=O)(O)O[C@H]3[C@H]2O)c(=O)[nH]1 [cGMP]
effect on KACh channel activity (KACh channel [5]): no significant effect

Compound: O=P(O)(O)O[C@@H]1[C@H](O)[C@H](O)[C@@H](OP(=O)(O)O)[C@H](OP(=O)(O)O)[C@H]1O [inositol trisphosphate]
effect on KACh channel activity (KACh channel [5]): no significant effect

Compound: Phosphatidylserine
K 1/2 (effect on ATP-dependent gating of KACh channel) (KACh channel [3]; [9]): No effect

Compound: phosphatidylcholine
τo1 (KACh channel [6]): 2.5 ± 0.6 ms

The next lines start with results.

inhibition of ATP-dependent gating, extracellular application (KACh channel [3]): did not inhibit
Hill coefficient of inhibition (KACh channel [3]): ~2
IC50 (KACh channel [3]; [8]): 1500 ± 200 nM
inhibition at 50 µM (KACh channel [3]; read-out: partial inhibition of ATP-dependent gating, extracellular application): 65 ± 6%
effect on PIP2-dependent gating of KACh channel (KACh channel [6]): inhibited
Compound: CCCCCCCC/C=C\CCCCCCCC(=O)O [Oleic acid [18:1 (n-9)], Oleic acid]
inhibitory potency after incubation (KACh channel [3]; room temperature or 37°C for 30 min): reduced their inhibitory potency significantly

K 1/2 (effect on ATP-dependent gating of KACh channel) (KACh channel [3]; [9]): No effect
Compound: NCCCNCCCCNCCCN [Spermine]

K 1/2 (effect on ATP-dependent gating of KACh channel) (KACh channel [3]; [9]): No effect
Compound: CCCCCCCCCCCCC/C=C/[C@@H](O)[C@@H](N)CO [Sphingosine (D-form), Sphingosine]

K 1/2 (effect on ATP-dependent gating of KACh channel) (KACh channel [3]; [9]): No effect
Compound: CCCCCCCCCCCCCCCCCC(=O)O [Stearic acid (18:0), Stearic acid]

IC50 (KACh channel [3]; read-out: K 1/2 (effect on ATP-dependent gating of KACh channel), atrial inside-out patches, 100 μM GTP and 4 mM ATP, lipid 0.1, 1, 3, 10 and 30 μM, n = 3 each): 6200 ± 800 nM
Compound: CC/C=C\C/C=C\C/C=C\CCCCCCCC(=O)O [α-linolenic acid [18:3 (n-3)], α-linolenic acid]

K 1/2 (effect on ATP-dependent gating of KACh channel) (KACh channel [3]; [9]): No effect
Compound: Lysophosphatidylethanolamine

reversal of inhibition of ATP-dependent gating (KACh channel [3]): almost complete reversal
reversal of inhibition of ATP-dependent gating (KACh channel [3]; listed as fatty acid-free albumin): completely remove
Compound: albumin: fatty acid–free bovine serum albumin

τo1 (KACh channel [6]): 2.8 ± 0.5 ms
Compound: phosphatidylethanolamine

effect on rundown of KATP channels (KATP channel; PIP2 applied soon after patch excision): prevented rundown
open time constant of second open state (KACh channel [6]; 30 μM PIP2 after GTPγS (100 μM) activation): 2.6 ± 0.3 ms and 2.6 ms
increase in channel activity (KACh channel [6]; 30 μM PIP2 after GTPγS activation): approximately twofold increase
Compound: phosphatidylinositol-4,5-bisphosphate [PIP2]
